According to BindingDB's records for doi:10.1021/jm020269o (The Pennsylvania State University, 2003):

Columns and labels:
[1] = target: T1, Bifunctional epoxide hydrolase 2 (Mus musculus, UniProt P34914); assay: Inhibitory activity against murine soluble epoxide hydrolase
T1 sequence (P34914 whole entry): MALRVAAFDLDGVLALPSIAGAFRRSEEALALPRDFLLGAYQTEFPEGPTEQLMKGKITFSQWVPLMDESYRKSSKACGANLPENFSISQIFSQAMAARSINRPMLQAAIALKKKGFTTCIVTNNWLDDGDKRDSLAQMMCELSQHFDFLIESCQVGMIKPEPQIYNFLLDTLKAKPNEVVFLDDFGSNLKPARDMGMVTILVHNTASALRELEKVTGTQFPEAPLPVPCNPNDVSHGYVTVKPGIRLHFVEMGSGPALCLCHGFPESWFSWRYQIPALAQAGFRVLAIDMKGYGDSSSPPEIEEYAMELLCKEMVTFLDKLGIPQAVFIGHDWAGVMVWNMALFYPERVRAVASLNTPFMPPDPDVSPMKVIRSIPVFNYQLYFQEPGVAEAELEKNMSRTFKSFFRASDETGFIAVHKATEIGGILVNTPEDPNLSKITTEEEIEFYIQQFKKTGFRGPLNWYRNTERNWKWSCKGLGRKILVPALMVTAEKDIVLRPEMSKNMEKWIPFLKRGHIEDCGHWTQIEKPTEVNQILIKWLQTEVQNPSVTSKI
Method in brief: (§1)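 Recombinant sEH (human HsEH or mouse MsEH) was expressed in baculovirus, affinity-purified to at least 97% purity, and had no detectable esterase or glutathione transferase activity. Enzyme (HsEH 0.20 µM, MsEH 0.10 µM) was preincubated with inhibitor for 5 min at 30 °C in pH 7.4 sodium phosphate buffer. Racemic 4-nitrophenyl-trans-2,3-epoxy-3-phenylpropyl carbonate (40 µM) was then added. 4-Nitrophenolate was read at 405 nm over 1 min. Assays were run in triplicate, with inhibitor up to 500 µM. IC50 came from regression of at least five points.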

[2] = target: T2, Bifunctional epoxide hydrolase 2 (Homo sapiens, UniProt P34913); assay: Inhibitory activity against human soluble epoxide hydrolase; method in brief: as §1
T2 sequence (P34913 whole entry): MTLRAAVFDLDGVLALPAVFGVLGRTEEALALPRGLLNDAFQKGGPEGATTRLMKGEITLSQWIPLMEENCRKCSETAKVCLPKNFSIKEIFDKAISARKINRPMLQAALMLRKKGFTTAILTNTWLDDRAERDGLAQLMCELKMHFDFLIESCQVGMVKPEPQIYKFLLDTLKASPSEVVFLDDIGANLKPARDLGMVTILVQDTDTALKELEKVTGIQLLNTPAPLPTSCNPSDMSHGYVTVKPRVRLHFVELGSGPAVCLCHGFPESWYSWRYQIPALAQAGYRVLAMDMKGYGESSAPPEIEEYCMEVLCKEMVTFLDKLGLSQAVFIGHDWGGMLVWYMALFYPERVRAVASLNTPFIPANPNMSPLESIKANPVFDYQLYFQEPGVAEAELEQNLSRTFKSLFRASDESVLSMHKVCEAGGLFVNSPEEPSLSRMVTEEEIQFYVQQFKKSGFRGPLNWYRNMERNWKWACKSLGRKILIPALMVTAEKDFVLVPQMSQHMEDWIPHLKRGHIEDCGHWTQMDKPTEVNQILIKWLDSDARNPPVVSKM

IC50 [1]	IC50 [2]	SMILES
195 µM	129 µM	CN(C(=O)NC1CCCCC1)c1ccccc1 [3-Cyclohexyl-1-methyl-1-phenyl-urea]
0.1 µM	0.549 µM	CCCCCCCCCCCCNC(=O)NC1CCCC1 [1-Cyclopentyl-3-dodecyl-urea]
0.129 µM	229 µM	CCCCCCCCCCCCNC(=O)NCC(C)(C)C(C)(C)C [1-Dodecyl-3-(2,2,3,3-tetramethyl-butyl)-urea]
224 µM		CCCCCCNC(=O)NC [1-Hexyl-3-methyl-urea]
	0.257 µM	O=C(Nc1ccc(Cl)c(Cl)c1)Nc1ccc(Cl)c(Cl)c1 [US8815951, 299]
4.37 µM	19 µM	CC(C)(C)OC(=O)CNC(=O)NC1CCCCC1 [(3-Cyclohexyl-ureido)-acetic acid tert-butyl ester]
